Results on 23 molecules are retold here after ChEMBL document CHEMBL2086375 (Bioorg Med Chem, 2012).

In series [1] the test system is Liver microsomes. The series is described as follows: Metabolic stability in human liver microsomes assessed as high CYP1A2 activity-mediated metabolism measured as compound remaining at 1 uM incubated for 10 mins prior to NADPH addition measured after 30 mins by LC/MS/MS analysis relative to control. To be noted: 0.5 h. (In general: Liver microsomes are vesicles of endoplasmic reticulum, rich in cytochrome P450 enzymes.)

The subject of series [2] is Liver microsomes. The experiment in a line: Metabolic stability in human liver microsomes assessed as low CYP1A2 activity-mediated metabolism measured as compound remaining at 1 uM incubated for 10 mins prior to NADPH addition measured after 30 mins by LC/MS/MS analysis relative to control. To be noted: 0.5 h.
Series [3] is described as follows: Half life in simulated intestinal fluid at 1 mg/mL. Type of series: physicochemical. To be noted: simulated gi fluid.
A short description of series [4]: Prodrug activation in simulated intestinal fluid at 0.01 mg/mL after 60 mins by LC/MS analysis. To be noted: simulated gi fluid, 1 h. A digest of the protocol:
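Compound at 0.01 mg/mL in simulated intestinal fluid, mixed and held at 37 °C for 60 min. Samples were injected consecutively onto a C18 reverse-phase HPLC column for analysis. Results are percent disappearance of prodrug.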

A short description of series [5]: Half life in human plasma at 1 uM. Format: ADME, cell-free.
For a further series, the system named is Liver. The series is described as follows: Prodrug activation in mouse liver microsomes at 1 uM incubated for 10 mins prior to NADPH addition measured after 30 mins by LC/MS/MS analysis. The arrangement: species or system Microsome. To be noted: 0.5 h. A digest of the protocol: (§1)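 Liver microsomes were pre-warmed with compound at 37 °C for 10 min, and the reaction was started with NADPH at 1 mM final. A parallel incubation without NADPH served as control. After 30 min at 37 °C, samples were quenched with acetonitrile containing 0.1% formic acid and internal standard, then centrifuged. Supernatant was diluted fivefold and read by LC/MS/MS (SRM, positive ESI). Results are percent of control remaining.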

For series [6], the system named is Liver microsomes. To be noted: human, 0.5 h, 1 µM.
Series [7] relates to Liver microsomes. The experiment in a line: Prodrug activation in human liver microsomes at 1 uM incubated for 10 mins prior to NADPH addition measured after 30 mins by LC/MS/MS analysis. The arrangement: species or system Microsome. To be noted: 0.5 h. A digest of the protocol:
as §1

Series [8] concerns Liver microsomes. The experiment in a line: Half life in human liver microsomes at 1 uM. Format: ADME, Microsome.
A short description of series [9]: Half life in simulated gastric fluid at 1 mg/mL. Type of series: physicochemical.
Series [10] concerns Liver microsomes. The series is described as follows: Metabolic stability in human liver microsomes assessed as low CYP1A2 activity-mediated metabolism measured as compound remaining at 1 uM after 30 mins by LC/MS/MS analysis relative to control. To be noted: 0.5 h.
Series [11] deals with Liver microsomes. The series is described as follows: Drug metabolism in human liver microsomes assessed as high CYP1A2 activity-mediated N-hydroxyriluzole formation at 1 uM incubated for 10 mins prior to NADPH addition measured after 30 mins by LC/MS/MS analysis. To be noted: 0.5 h. Type of series: ADME, Microsome.

For orientation: half-life means the time needed for the level to fall by half in the phase considered. A higher half-life goes with slow loss.

Consider `N[C@@H](COCc1ccccc1)C(=O)Nc1nc2ccc(OC(F)(F)F)cc2s1`, for which the Stability in the series with Liver microsomes [1] worked out at 70%; in the series with Liver microsomes [2], 78%; in the series on Liver microsomes [6], 77%; in the series on Liver microsomes [10] it was 76%. Moreover, the t1/2 in [3] is reported as 98 min; in the series with Liver microsomes [8], greater than 60 min. In addition, the Drug metabolism is recorded as 0% in [4], 0% with Liver and 15% in the series with Liver microsomes [7]. The molecule also came in with a half-life at 1 µM in [5] of 300 min. The half-life at 1 mg/mL in series [9] is greater than 60 min.

As to `N[C@H](Cc1ccccc1)C(=O)Nc1nc2ccc(OC(F)(F)F)cc2s1`, the Drug metabolism in series [4] is on record as 0%; in the series on Liver it was 12%; with Liver microsomes [7], 18%.

For `CN(C)CCOC(=O)Nc1nc2ccc(OC(F)(F)F)cc2s1`, the Drug metabolism in series [4] is on record as 0%; in the series with Liver, 13%; in the series on Liver microsomes [7] it was 10%.

Consider `CC(C)(C)OC(=O)CCC(=O)Nc1nc2ccc(OC(F)(F)F)cc2s1`, for which the Drug metabolism in series [4] was 0%; in the series with Liver it was 0%; in the series on Liver microsomes [7], 21%.

As to `CCC(C)OC(=O)Nc1nc2ccc(OC(F)(F)F)cc2s1` (centres undefined), the Drug metabolism in series [4] was 0%; with Liver, 23%; in the series with Liver microsomes [7], 14%.

As for `NCCCC(=O)Nc1nc2ccc(OC(F)(F)F)cc2s1`, the Drug metabolism in series [4] is recorded as 0%; in the series on Liver it was 66%; in the series with Liver microsomes [7], 19%.

For `CCCCOC(=O)Nc1nc2ccc(OC(F)(F)F)cc2s1`, the Drug metabolism in series [4] is 0%; in the series on Liver, 53%; with Liver microsomes [7], 13%.

For the molecule `NCC1(CC(=O)Nc2nc3ccc(OC(F)(F)F)cc3s2)CCCCC1`, in series [4], the Drug metabolism was 50%.

As to `COC(=O)CCC(=O)Nc1nc2ccc(OC(F)(F)F)cc2s1`, the figures for the Drug metabolism (in [4]; in the series on Liver; in the series with Liver microsomes [7]) were 0%, 77% and 34%, respectively.

With `COC(=O)Nc1nc2ccc(OC(F)(F)F)cc2s1`, the Drug metabolism in series [4] is given as 0%; with Liver it was 10%; with Liver microsomes [7], 0%.

Regarding `C[C@H](N)C(=O)Nc1nc2ccc(OC(F)(F)F)cc2s1`, the figures for the Drug metabolism (in series [4]; in the series with Liver; with Liver microsomes [7]) were 50%, 1% and 0%, respectively.

For `N[C@@H](Cc1ccccc1)C(=O)Nc1nc2ccc(OC(F)(F)F)cc2s1`, the values for the Drug metabolism in the series with Liver and in the series on Liver microsomes [7] were 2% and 0%, respectively.

With `CN(C)CCCOC(=O)Nc1nc2ccc(OC(F)(F)F)cc2s1`, the figures for the Drug metabolism (in series [4]; in the series on Liver; in the series on Liver microsomes [7]) were 0%, 71% and 0%, respectively.

On to `Nc1nc2ccc(OC(F)(F)F)cc2s1` [RILUZOLE], for which, in the series with Liver microsomes [11], the Drug metabolism result is recorded as “Active”.

Turning to `CC(C)[C@H](N)C(=O)Nc1nc2ccc(OC(F)(F)F)cc2s1`, the Drug metabolism in [4] is given as 40%; with Liver, 40%; in the series with Liver microsomes [7], 6%.

Take `O=C(O)CCC(=O)Nc1nc2ccc(OC(F)(F)F)cc2s1`: the Drug metabolism was 0% in [4], 70% in the series on Liver and 0% with Liver microsomes [7].

With `O=C(Cc1ccccc1[N+](=O)[O-])Nc1nc2ccc(OC(F)(F)F)cc2s1`, the values for the Drug metabolism (in series [4]; with Liver; in the series on Liver microsomes [7]) were 0%, 59% and 22%, respectively.

Consider `O=C(CCC(=O)Nc1nc2ccc(OC(F)(F)F)cc2s1)NCc1cccnc1`, for which the Drug metabolism in series [4] is 10%; with Liver, 0%; with Liver microsomes [7], 4%.

For the molecule `CCCOC(=O)Nc1nc2ccc(OC(F)(F)F)cc2s1`, the Drug metabolism in series [4] was 0%; with Liver, 15%; in the series on Liver microsomes [7] it was 34%.

With `O=C(CCC(=O)Nc1nc2ccc(OC(F)(F)F)cc2s1)NCCN1CCOCC1`, the Drug metabolism in [4] is on record as 60%.

As to `N[C@H](COCc1ccccc1)C(=O)Nc1nc2ccc(OC(F)(F)F)cc2s1`, the Drug metabolism in the series with Liver is 24%; in the series with Liver microsomes [7], 0%.

`CCOC(=O)Nc1nc2ccc(OC(F)(F)F)cc2s1`: the Drug metabolism in series [4] is on record as 0%; in the series on Liver, 8%; with Liver microsomes [7], 7%.

Take `C[C@@H](N)C(=O)Nc1nc2ccc(OC(F)(F)F)cc2s1`: the values for the Drug metabolism (in series [4]; in the series on Liver; in the series with Liver microsomes [7]) were 50%, 10% and 4%, respectively.
